Here are results for 21 compounds from ChEMBL document CHEMBL3997844, “Synthesis and anti-inflammatory activity of isoquebecol” (Bioorg Med Chem, 2017).

In data set [1] the test system is U-937. Nature of the data set: Anti-inflammatory activity in human U937-derived macrophage-like cells assessed as inhibition of LPS-induced IL-6 secretion at 125 uM preincubated for 2 hrs followed by LPS addition measured after 24 hrs by ELISA relative to control. Format: functional. A general note: An ELISA detects its analyte on a solid surface through an enzyme-linked reagent.

Data set [2] in a line: Cytotoxicity against human U937-derived macrophage-like cells assessed as reduction in cell viability after 24 hrs by MTT assay. It counts as cell-based, U-937. Conditions: read-out: MNCC. The essentials:
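PMA-differentiated U937 macrophage-like cells (1×10^6 cells/well, RPMI-1% FBS) exposed to 2-fold serial dilutions from 1000 to 7.81 µM for 24 h. Viability read by MTT assay; highest non-cytotoxic concentration recorded.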
In general terms: Tetrazolium assays rely on reduction of a dye to a coloured formazan, in cell work by metabolically active cells.

The subject of data set [3] is U-937. Nature of the data set: Anti-inflammatory activity in human U937-derived macrophage-like cells assessed as inhibition of LPS-induced IL-6 secretion at 250 uM preincubated for 2 hrs followed by LPS addition measured after 24 hrs by ELISA relative to control. It counts as functional.
The subject of data set [4] is U-937. In words: Anti-inflammatory activity in human U937-derived macrophage-like cells assessed as inhibition of LPS-induced IL-6 secretion at 500 uM preincubated for 2 hrs followed by LPS addition measured after 24 hrs by ELISA relative to control. Format: functional.
The test system of data set [5] is U-937. In words: Anti-inflammatory activity in human U937-derived macrophage-like cells assessed as inhibition of LPS-induced IL-6 secretion at 31.25 uM preincubated for 2 hrs followed by LPS addition measured after 24 hrs by ELISA relative to control. Format: functional.
The subject of data set [6] is U-937. Nature of the data set: Anti-inflammatory activity in human U937-derived macrophage-like cells assessed as inhibition of LPS-induced IL-6 secretion at 62.5 uM preincubated for 2 hrs followed by LPS addition measured after 24 hrs by ELISA relative to control. It counts as functional.
The test system of data set [7] is U-937. In words: Anti-inflammatory activity in human U937-derived macrophage-like cells assessed as inhibition of LPS-induced IL-6 secretion preincubated for 2 hrs followed by LPS addition measured after 24 hrs by ELISA. Format: functional, cell-based.

The term inhibition denotes the drop in the measured response relative to a control, in per cent.

SMILES strings stand for the structures.

On to `COc1ccc(CC(=O)O)cc1O`, for which, in the data set with U-937 [1], the inhibition at 125 µM is 0.5%. The MNTC at 24 h in data set [2] is greater than 1000 µM. Besides, the inhibition at 250 µM with U-937 [3] amounted to 2.1%. For the same compound, the inhibition at 500 µM in the data set with U-937 [4] turned out to be 2%.

For `COc1cc(C(O)CO)ccc1O` (centres undefined), in the data set with U-937 [1], the inhibition at 125 µM stood at 2.1%. The MNTC at 24 h in data set [2] is 500 µM. Moreover, in the data set on U-937 [3], the inhibition at 250 µM was found to be 8%. Further, the inhibition at 500 µM with U-937 [4] was determined as 86.8%.

Take `CCOC(=O)C(c1ccc(OC)c(O)c1)C(c1ccc(OC)c(O)c1)c1ccc(OC)c(O)c1` (centres undefined): the inhibition at 125 µM with U-937 [1] turned out to be 41.3%. Moreover, the MNTC at 24 h in data set [2] turned out to be 62.5 µM. Moreover, in the data set with U-937 [3], the inhibition at 250 µM is 96.8%. In addition, the inhibition at 31.25 µM with U-937 [5] was 3%. In the data set on U-937 [6], the inhibition at 62.5 µM was 5.9%. Further, the inhibition at 500 µM in the data set with U-937 [4] turned out to be 100%.

With `COc1cc(CCO)ccc1O`, the inhibition at 125 µM with U-937 [1] worked out at 1.1%. For the same compound, the MNTC at 24 h in data set [2] was greater than 1000 µM. The inhibition at 250 µM in the data set with U-937 [3] amounted to 0.9%. For the same compound, the inhibition at 500 µM in the data set on U-937 [4] was determined as 1.2%.

On to `COc1cc(CC(=O)O)ccc1O` [HOMOVANILLIC ACID], for which the inhibition at 125 µM with U-937 [1] is 0.3%. In addition, in data set [2], the MNTC at 24 h was greater than 1000 µM. Further, in the data set on U-937 [3], the inhibition at 250 µM was 0.2%. The inhibition at 500 µM in the data set with U-937 [4] was found to be 0.6%.

For `COc1ccc(Cc2ccc(OC)c(O)c2)cc1O`, the inhibition at 125 µM in the data set on U-937 [1] was 50.7%. Besides, the MNTC at 24 h in data set [2] stood at 500 µM. In the data set on U-937 [3], the inhibition at 250 µM was determined as 92.5%. Besides, the inhibition at 500 µM in the data set on U-937 [4] worked out at 99.8%.

Regarding `COc1ccc(C(CO)C(c2ccc(OC)c(O)c2)c2ccc(OC)c(O)c2)cc1O` (centres undefined), the inhibition at 125 µM in the data set with U-937 [1] came out at 48.3%. For the same compound, the MNTC at 24 h in data set [2] is 250 µM. Moreover, the inhibition at 250 µM in the data set with U-937 [3] turned out to be 96.9%. For the same compound, in the data set on U-937 [7], the inhibition entry is “Dose-dependent effect”. The inhibition at 31.25 µM in the data set on U-937 [5] is 34.5%. In addition, the inhibition at 62.5 µM with U-937 [6] stood at 43.3%. In addition, the inhibition at 500 µM in the data set with U-937 [4] was 99.7%.

`CCOC(=O)Cc1ccc(OC)c(O)c1`: the inhibition at 125 µM in the data set on U-937 [1] turned out to be 0.8%. The MNTC at 24 h in data set [2] was greater than 1000 µM. Besides, in the data set on U-937 [3], the inhibition at 250 µM was found to be 3.2%. Also, in the data set with U-937 [4], the inhibition at 500 µM turned out to be 8.3%.

Regarding `CCOC(=O)C(=C(c1ccccc1)c1ccccc1)c1ccccc1`, the inhibition at 125 µM in the data set with U-937 [1] came to 11%. Moreover, the MNTC at 24 h in data set [2] was less than 15.6 µM. For the same compound, the inhibition at 250 µM in the data set on U-937 [3] was 100%. The inhibition at 31.25 µM in the data set with U-937 [5] amounted to 0.5%. Further, the inhibition at 62.5 µM in the data set with U-937 [6] amounted to 0.5%. Further, the inhibition at 500 µM with U-937 [4] was determined as 100%.

Turning to `CCOC(=O)Cc1ccc(O)c(OC)c1`, the inhibition at 125 µM in the data set with U-937 [1] worked out at 0.2%. In data set [2], the MNTC at 24 h is greater than 1000 µM. Moreover, the inhibition at 250 µM in the data set on U-937 [3] turned out to be 0.4%. Besides, in the data set with U-937 [4], the inhibition at 500 µM stood at 0.8%.

`COc1cc(C(CO)C(c2ccc(O)c(OC)c2)c2ccc(O)c(OC)c2)ccc1O` (centres undefined): the inhibition at 125 µM with U-937 [1] turned out to be 55.3%. For the same compound, the MNTC at 24 h in data set [2] was found to be 500 µM. Besides, in the data set on U-937 [3], the inhibition at 250 µM is 84.7%. The inhibition entry with U-937 [7] was “Dose-dependent effect”. Moreover, the inhibition at 31.25 µM with U-937 [5] came to 3.7%. Moreover, in the data set on U-937 [6], the inhibition at 62.5 µM worked out at 4.7%. The inhibition at 500 µM in the data set with U-937 [4] amounted to 93.8%.

Turning to `CCOC(=O)C(=C(c1ccc(OC)c(O)c1)c1ccc(OC)c(O)c1)c1ccc(OC)c(O)c1`, the inhibition at 125 µM in the data set on U-937 [1] was 97.8%. The MNTC at 24 h in data set [2] worked out at 62.5 µM. Further, the inhibition at 250 µM with U-937 [3] was found to be 100%. Besides, the inhibition at 31.25 µM in the data set with U-937 [5] amounted to 0.8%. Further, in the data set on U-937 [6], the inhibition at 62.5 µM was 31.2%. In addition, in the data set with U-937 [4], the inhibition at 500 µM was 100%.

`COc1cc(Cc2ccc(O)c(OC)c2)ccc1O`: the inhibition at 125 µM in the data set on U-937 [1] is 27.5%. Also, the MNTC at 24 h in data set [2] came out at 500 µM. The inhibition at 250 µM with U-937 [3] was 90.5%. The inhibition at 500 µM with U-937 [4] is 98.1%.

As to `COc1ccc(C(O)CO)cc1O` (centres undefined), in the data set on U-937 [1], the inhibition at 125 µM was found to be 1.4%. Moreover, the MNTC at 24 h in data set [2] was determined as 500 µM. For the same compound, in the data set with U-937 [3], the inhibition at 250 µM is 20.9%. Also, in the data set on U-937 [4], the inhibition at 500 µM was 83.8%.

Turning to `COc1ccc(C(=O)CO)cc1O`, in the data set on U-937 [1], the inhibition at 125 µM came out at 0.8%. In data set [2], the MNTC at 24 h was determined as 500 µM. Moreover, the inhibition at 250 µM in the data set on U-937 [3] worked out at 24.1%. Besides, the inhibition at 500 µM in the data set with U-937 [4] was 92.5%.

Take `COc1cc(C(=O)CO)ccc1O`: the inhibition at 125 µM in the data set on U-937 [1] was found to be 4.9%. Moreover, in data set [2], the MNTC at 24 h is 500 µM. Also, the inhibition at 250 µM in the data set on U-937 [3] was found to be 64.4%. For the same compound, in the data set on U-937 [4], the inhibition at 500 µM turned out to be 90.1%.

Turning to `CCOC(=O)C(c1ccccc1)C(c1ccccc1)c1ccccc1` (centres undefined), the inhibition at 125 µM with U-937 [1] is 2%. The MNTC at 24 h in data set [2] stood at 62.5 µM. In addition, the inhibition at 250 µM in the data set on U-937 [3] worked out at 85.3%. The inhibition at 31.25 µM with U-937 [5] is 0.2%. In the data set on U-937 [6], the inhibition at 62.5 µM amounted to 0.4%. In addition, the inhibition at 500 µM in the data set with U-937 [4] turned out to be 99.8%.

With `COc1ccc(CCO)cc1O`, in the data set with U-937 [1], the inhibition at 125 µM worked out at 0.9%. In addition, in data set [2], the MNTC at 24 h is greater than 1000 µM. Also, the inhibition at 250 µM in the data set with U-937 [3] came to 2.7%. Further, in the data set with U-937 [4], the inhibition at 500 µM amounted to 5.1%.

On to `OCC(c1ccccc1)C(c1ccccc1)c1ccccc1` (centres undefined), for which the inhibition at 125 µM in the data set with U-937 [1] was 100%. The MNTC at 24 h in data set [2] turned out to be 31.2 µM. In addition, in the data set with U-937 [3], the inhibition at 250 µM came out at 100%. Besides, the inhibition at 31.25 µM in the data set on U-937 [5] is 1.4%. Further, the inhibition at 62.5 µM in the data set on U-937 [6] was 15.6%. For the same compound, in the data set with U-937 [4], the inhibition at 500 µM is 100%.

For `CCOC(=O)C(c1ccc(O)c(OC)c1)C(c1ccc(O)c(OC)c1)c1ccc(O)c(OC)c1` (centres undefined), the inhibition at 125 µM in the data set on U-937 [1] turned out to be 34.6%. The MNTC at 24 h in data set [2] was determined as 250 µM. Further, the inhibition at 250 µM in the data set on U-937 [3] was 91.9%. Also, in the data set with U-937 [5], the inhibition at 31.25 µM worked out at 4%. For the same compound, in the data set on U-937 [6], the inhibition at 62.5 µM was 9.4%. Besides, in the data set with U-937 [4], the inhibition at 500 µM came to 100%.

Consider `CCOC(=O)C(=C(c1ccc(O)c(OC)c1)c1ccc(O)c(OC)c1)c1ccc(O)c(OC)c1`, for which the inhibition at 125 µM in the data set with U-937 [1] was determined as 99.5%. Moreover, in data set [2], the MNTC at 24 h was 62.5 µM. In addition, the inhibition at 250 µM in the data set on U-937 [3] was determined as 100%. Also, the inhibition at 31.25 µM with U-937 [5] stood at 2.5%. Besides, the inhibition at 62.5 µM in the data set on U-937 [6] was found to be 11.2%. Also, the inhibition at 500 µM in the data set on U-937 [4] was found to be 100%.
